Screening results (PubChem)
Sampled rows, rich in hits. Any-hit rate of the full collection: about 2.9%.
HTRA1 inh – blocks human HTRA1 serine peptidase; Q92743; inhibition, % at 5.96 µM; hit rate 0.5% among 340,000; recombinant HTRA1, FP-rhodamine activity-based probe, fluorescence polarization; in the data active = inhibition above about 36%
ATG4B inh – blocks human ATG4B protease cleavage of LC3 substrate. Q9Y4P1. ATG4B cleavage of LC3-PLA2, NBD-HPC fluorescence, 1 h. inhibition, % at 8.33 µM. hit rate 0.51% among 340,000; in the data active = inhibition above about 40%
SIAE inh – blocks human sialic acid acetylesterase | SIAE FP-Rh probe binding, fluorescence polarization | inhibition, % at 9.66 µM | hit rate 0.69% among 370,000 | AID 1053197;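 active = inhibition above a cutoff: mean of compounds within the control limits plus 3 SD of those, cut at about 17% in these data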
PRMT1 inh – blocks human protein arginine methyltransferase 1 | Q99873 | recombinant PRMT1, activity-based probe fluorescence polarization | inhibition, % at 2.79 µM | hit rate 1.3% among 370,000 | AID 652257;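 active = inhibition above about 21% made by adding two undisclosed values, limit read from the data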
Target sequence (Q99873 whole entry, looked up): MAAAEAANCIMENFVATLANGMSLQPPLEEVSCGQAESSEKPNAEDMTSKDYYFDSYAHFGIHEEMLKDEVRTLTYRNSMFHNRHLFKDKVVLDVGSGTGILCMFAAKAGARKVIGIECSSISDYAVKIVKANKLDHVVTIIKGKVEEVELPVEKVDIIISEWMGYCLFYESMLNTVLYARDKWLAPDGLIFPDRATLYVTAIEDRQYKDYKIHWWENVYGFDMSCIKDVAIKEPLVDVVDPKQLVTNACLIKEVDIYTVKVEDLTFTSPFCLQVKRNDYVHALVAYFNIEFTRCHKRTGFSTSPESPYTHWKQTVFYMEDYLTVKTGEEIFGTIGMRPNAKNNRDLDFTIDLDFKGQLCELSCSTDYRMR
mABHD4 FP – inhibitors of mouse ABHD4; purified mABHD4, FP-Rh probe fluorescence polarization; inhibition, % at 8.92 µM; hit rate 0.54% among 370,000; AID 720543;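 active = inhibition exceeding the mean over every tested compound plus 3 SD, cut at about 30% in these data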
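Assay system: mouse ABHD4 enzyme, wild type / Also added: fluorescent activity-based probe FP-Rh / Doses: single nominal dose of 8.92 µM, 0.89% DMSO final / Timing: 45 min compound pre-incubation plus 60 min probe step, 25 °C / Signal: FP readout, ex 525 nm / em 598 nm / Control set: S159A mutant/DMSO as 100%, compound-well median as 0%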
TCR-CD3 inh – inhibitors of human TCR-CD3 interaction; hit rate 0.37% among 360,000; inhibition, % at 9.4 µM; AID 651800; TAMRA-labeled TCR probe fluorescence, biochemical; in the data active = inhibition above about 19%;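 note: recombinant mutant TCR 2C K166C tagged with TAMRA read by polarization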
PRMT1 inh conf – PRMT1 (human) inhibition, FP confirmation. inhibition, % at 2.79 µM. hit rate 42% among 3,300. recombinant His-PRMT1, activity-based probe fluorescence polarization. shares compounds with PRMT1 inh;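 active = mean inhibition across replicates above the hit cutoff derived for the earlier primary screen, cut at about 22% in these data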
A number is an active result; i = inactive; nt = no result shown.

SMILES	HTRA1 inh	ATG4B inh	SIAE inh	PRMT1 inh	mABHD4 FP	TCR-CD3 inh	PRMT1 inh conf
Cc1ccc(-c2nc3s/c(=C\c4ccco4)c(=O)n3n2)cc1	i	i	i	28	i	i	i
Clc1ccc(Cl)c(-c2nn3c(COc4ccccc4)nnc3s2)c1	i	i	i	28	i	i	i
COc1ccccc1CNC(=O)N1CCN(Cc2nc3ccccc3c(=O)[nH]2)CC1	nt	nt	i	i	i	nt	nt
Cc1cccc(Cn2cc(COC(=O)NCC(C)C)nn2)c1	nt	nt	i	i	i	nt	nt
O=C(CCCc1nc2ccccc2s1)Nc1nccs1	i	i	i	41	i	i	i
CCn1c(C(=O)N2CCc3ccccc3C2)cc2sccc21	i	i	i	25.4	i	i	i
O=C(Nc1cccc(S(=O)(=O)Nc2ccccc2F)c1)c1ccc2ccccc2n1	i	i	i	43.1	i	i	i
CCC(C)NC(=O)CSc1nnc(-c2cc(OC)c(OC)c(OC)c2)o1 (configuration not stated)	nt	nt	i	i	i	nt	nt
CC(C)=C1C2C=CC1C1C(=O)N(c3ccc4c(c3)OCO4)C(=O)C21 (configuration not stated)	i	i	i	73	i	i	i
CCOC(=O)CSc1nc(Cc2ccccc2)nc2ccccc12	i	i	i	i	i	i	nt
Cc1ccc(C2/C(=C(/O)c3ccc(Br)cc3)C(=O)C(=O)N2Cc2ccco2)o1 (configuration not stated)	i	i	i	35.0	i	i	i
Cc1ccc2nc(N3C(=O)C(O)=C(C(=O)c4ccco4)C3c3cccs3)sc2c1 (configuration not stated)	i	i	i	34.5	i	i	i
CCOc1ccc(N=CNc2ccc(OCC)cc2)cc1	i	i	i	i	i	i	nt
Cc1ccc(C)c(Cn2c(=O)n(CCCC(=O)NCc3ccco3)c(=O)c3ccccc32)c1	i	i	i	102	i	i	i
COC(=O)CN(Cc1cn(Cc2ccccc2)nn1)S(=O)(=O)c1ccccc1Br	nt	nt	i	i	i	nt	nt
Cc1ccc(/C(C#N)=C\c2ccc(N3CCOCC3)o2)cc1	i	i	i	27	i	i	i
O=C(C1=NN[C@@H]2C(=O)N(c3cccc(F)c3)C(=O)[C@H]12)c1cnccn1	nt	i	i	35.8	i	i	i
Cc1ccc(-c2nnc(SCC(=O)Nc3ccc(-c4nc5ccc(C)cc5s4)cc3)n2Cc2ccco2)cc1	nt	nt	i	34.0	i	nt	21.5
CCC(CC)c1nnc(NC(=O)c2cc(C(=O)OC)cc([N+](=O)[O-])c2)s1	i	i	i	29.1	i	i	i
O=C1C=C(NNC(=O)c2ccncc2)CC(c2ccccc2)C1 (configuration not stated)	i	i	i	63	i	i	i
CCOC(=O)c1c(NC(C)=O)sc2c1CCC(C=O)=C2Sc1ccccc1	i	i	i	31	i	i	i
Cc1ccc(S(=O)(=O)N2CCOCC2)cc1NC(=O)CSc1nnc(C2CC2)n1C1CC1	i	i	i	i	i	i	nt
Cc1ccc(/C=C/C(=O)OCC(=O)N(C)c2c(N)n(Cc3ccccc3)c(=O)[nH]c2=O)o1	i	nt	i	44.0	i	i	i
Cc1ccc(NC(=S)N2CCSC2c2cccs2)cc1 (configuration not stated)	i	i	i	59.5	i	i	i
COc1ccc(N2CSC3=C(C#N)C(c4cc(OC)ccc4OC)CC(=O)N3C2)c(OC)c1 (configuration not stated)	i	i	nt	nt	nt	nt	nt
SMILES	HTRA1 inh	ATG4B inh	SIAE inh	PRMT1 inh	mABHD4 FP	TCR-CD3 inh	PRMT1 inh conf
CN(CCc1ccccn1)C(=O)c1ccc(Sc2ccccc2Cl)c([N+](=O)[O-])c1	nt	nt	i	i	i	nt	nt
S=c1[nH]nc(COc2ccccc2)n1/N=C/C=C/c1ccco1	nt	i	i	32.9	i	i	i
O=C(OCCCCSc1nnc(-c2cccc3ccccc23)o1)c1ccc(F)cc1	nt	nt	i	i	i	nt	nt
CC1(C)CC2(CC(c3ccc(F)cc3)c3ccc(O)cc3O2)NC(=S)N1 (configuration not stated)	i	i	i	i	i	i	nt
CS(=O)(=O)c1ccccc1C(=O)Nc1ccc(-c2nc3ccccc3[nH]2)cc1	i	i	i	i	i	i	nt
O=C(NC(Cc1c[nH]c2ccccc12)C(=O)Nc1ccc(OC(F)(F)F)cc1)c1cccs1 (configuration not stated)	i	i	i	i	i	i	nt
CCOc1cc(C(c2c(C)[nH][nH]c2=O)c2c(C)[nH][nH]c2=O)ccc1OS(=O)(=O)c1ccccc1	i	i	i	i	i	i	nt
Cc1ccc(CSc2nnc(-c3ccccc3)n2Cc2ccco2)cc1	nt	nt	i	i	i	nt	nt
OCCn1c(CSc2nnc(-c3ccco3)n2-c2ccccc2)nc2ccc(Cl)cc21	i	i	i	39	i	i	34
O=C(Nc1cccc(C(F)(F)F)c1)OC1CC2CC1[C@H]1CCCCN1[C@H]2Cc1ccccc1 (some centres not stated)	nt	nt	i	i	i	nt	nt
C=CCn1c(-c2ccc(OC)cc2)csc1=Nc1c(C)n(C)n(-c2ccccc2)c1=O	i	i	i	i	i	i	nt
CC(=O)c1sc2nc(-c3cccs3)cc(C(F)(F)F)c2c1N	i	i	i	31.1	i	i	i
COc1ccccc1C(=O)Nc1cc(C)on1	i	i	i	i	i	i	nt
CC(C)n1nnnc1C1(C)CN(S(C)(=O)=O)CC(=O)N1Cc1cccc(C(F)(F)F)c1 (configuration not stated)	nt	nt	i	i	i	nt	nt
COc1ccc(NC2CC(=O)N(C(C)C)C2=O)cc1 (configuration not stated)	i	i	i	i	i	i	nt
C[C@H]1CCCC(=O)N[C@@H](c2ccccc2)[C@@H](C)CCCC(=O)N[C@H]1c1ccccc1	nt	nt	i	i	i	nt	nt
CC(=O)Nc1ccc(SC[C@H](C)CN2CC[C@H](O)CCC2=O)cc1	i	i	i	26.2	i	i	37.5
C=CCn1c(SCC(=O)Nc2ccc(-c3nc4ccc(C)cc4s3)cc2)nnc1-c1ccccc1	i	i	i	i	i	i	nt
NC(=O)CN1C(=O)/C(=c2\sc3nc(=O)c(Cc4ccccc4)nn3c2=O)c2ccccc21	nt	i	i	45.1	i	i	39.6
O=C(COC(=O)c1c2c(nc3ccccc13)/C(=C/c1cccc([N+](=O)[O-])c1)CCC2)NC1CCS(=O)(=O)C1 (configuration not stated)	i	i	i	i	i	i	nt
CC1(C)CC(=O)C2=C(C1)OC(N)=C(C#N)[C@@H]2c1ccccc1[N+](=O)[O-]	i	i	i	43.6	i	i	i
CCc1cc2cc(C)c(C)cc2nc1SCC(=O)NNC(=O)c1ccco1	i	i	i	29.1	i	i	i
COc1cc(/C=C2\S/C(=N/S(=O)(=O)c3ccc(C)cc3)NC2=O)c([N+](=O)[O-])cc1OC	i	i	i	26.9	i	i	i
COc1ccc(S(=O)(=O)N(C(C)=O)c2ccc3oc(=O)sc3c2)cc1	i	i	i	93.9	i	i	64.1
